Compound activity as filed in PubChem.
PGC1a acetyl inh = PGC1a acetylation modulation, inhibitor mode | inhibition, % at 15.6 µM | U2OS PGC1a acetylation, AlphaScreen anti-acetyl-lysine; with virally co-expressed GCN5 acetyltransferase | 350,000 compounds, 0.17% hits | AID 651687;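 active = every replicate shows inhibition of at least 40%; inconclusive = mean inhibition at least 40% but some replicate below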;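 also: 0% = neutral control wells and 100% = positive control wells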
Env fusion inh = HIV envelope-mediated fusion inhibition. HeLa-JRFL Env/CEM21 cell fusion, luciferase. inhibition, % at 12.3 µM. 360,000 compounds, 1.1% hits. AID 651610;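 active = mean replicate inhibition score of at least 50 and every replicate individually at or above 50; inconclusive = only one of the two criteria met; inactive = mean below 50 and not all replicates reaching 50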;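 also: 0% = plate neutral controls and 100% = maraviroc near 300 nM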
PglD inh = inhibitors of Campylobacter jejuni PglD acetyltransferase; purified PglD enzyme, DTNB colorimetric CoA detection; 360,000 compounds, 0.098% hits; inhibition, % at 12.5 µM; in the data active = inhibition above about 16%, passing the limit was not always enough; inconclusive = no clear call, values can overlap the other calls
rRNA inh HTS = selective bacterial rRNA inhibition in E. coli. E. coli WT GFP vs humanized-ribosome RFP mutants, fluorescence, 24 h; active compounds read low; DMSO median 0, no signal -100. GFP signal change (wild-type ribosome), % (no concentration beside the values). 350,000 compounds, 1.6% hits. AID 720706;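 active = significant combined selectivity score with lowered wild-type GFP, culture density cut under 30%, mutant RFP and density less affected; inactive = any of these conditions unmet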
DENV2 CPE = protects cells from dengue virus 2 cytopathic effect; AID 651640; DENV2-infected cells, cytopathic effect rescue, plate reader; 350,000 compounds, 1.7% hits; CPE inhibition, % at 9.99 µM; in the data active = CPE inhibition above about 20%, passing the limit was not always enough; inconclusive = no clear call, values can overlap the other calls; tested in BHK-21 cells;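 also: 0% = median of neutral control wells and 100% = median of positive control wells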
FN deposit inh = fibronectin deposition inhibition | 350,000 compounds, 0.086% hits | AH1F fibroblasts, Alexa488-fibronectin deposition fluorescence, overnight | inhibition, % at 12.6 µM;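 active = mean inhibition across replicates of 30% or more, regardless of how many single replicates reach that level; inconclusive = mean under 30% yet at least half of replicates reach 30%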;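 also: positive control wells lacked labelled fibronectin entirely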
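Material: AH1F fibroblast monolayer depositing Alexa488-labelled fibronectin into matrix / Amount: 10000 AH1F cells per well / Signal: fluorescence 485/525 nm / Medium: DMEM, 2% serum / Compound: single dose, pinned / Incubation: 1 h cell adhesion before compound, then overnight fibronectin incubation / Reagent: Alexa488-FN, 24 nM final / Read-out: inhibition of fibronectin deposition signal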
The depositor's hits bear a star; i = inactive; ? = inconclusive; nt = no result shown; [ ] = another dose, or the depositor's remark. Most compounds without a hit are left out; they make up all but 3.5% or so of the library.

SMILES | PGC1a acetyl inh | Env fusion inh | PglD inh | rRNA inh HTS | DENV2 CPE | FN deposit inh
Clc1cc(Br)ccc1OCCOCCN1CCCC1 | 6.6 | -11.5 | -24.8 | 9.5 | 24.8* | 4.2
CC(C)NC(=O)Nc1ccc2c(c1)CC(=O)N([C@H](C)CO)C[C@H](C)[C@H](CN(C)S(=O)(=O)c1ccccc1)O2 | -0.5 | 65.3*[16.7 µM] | -3.7 | -3.7 | -3.0 | nt
COc1ccc(NC(=O)Nc2ccc3c(c2)C(=O)N([C@H](C)CO)C[C@H](C)[C@H](CN(C)CC2CC2)OCCCC[C@@H](C)O3)cc1 | -3.5 | 1.2[16.7 µM] | -3.8 | 2.4 | 0.7 | 4.9
CO[C@@H]1CN(C)C(=O)c2cc(NC(C)=O)ccc2OC[C@H](C)N(Cc2cncnc2)C[C@H]1C | 2.7 | nt | nt | 1.9 | 0.3 | 6.6
CC(C(=O)N1CCCC1)N(c1ccccc1)S(C)(=O)=O (stereo not drawn) | -24.9 | -3.6 | 2.7 | 2.6 | 8.6 | -7.2
CN(C)c1ccc2c(c1)[C@H]1C[C@H](CC(=O)NCc3ccccc3)O[C@H](CO)[C@H]1O2 | -2.0 | 28.7[16.7 µM] | -3.9 | 1.1 | 14.8 | 0.4
O=S(=O)(c1ccccc1)N1C[C@@H]2N[C@H](C1)C2c1ccc(-c2cccnc2)cc1 (stereo partly drawn) | 8.9 | nt | nt | -4.6 | 2.9 | -3.9
CCCNC(=O)[C@H]1[C@H](CO)[C@H]2Cn3c(ccc(-c4ccccc4F)c3=O)[C@H]2N1CC1CC1 | nt | -2.7[16.7 µM] | -2.8 | 2.6 | 1.0 | nt
Cc1ccccc1-n1nnnc1SCC(N)=O | 1.5 | nt | -1.9 | nt | nt | nt
Cc1ccccc1OCC(=O)Nc1ccccc1-c1ccccc1NC(=O)COc1ccccc1C | -13.2 | 64.0* | -2.7 | nt | nt | -7.2
O=c1c2ccccc2nc2c3ccccc3c(NCc3ccccn3)nn12 | nt | 3.7 | -0.8 | -24.1 | 2.2 | 16.9
Cc1ccc(S(=O)(=O)N(C)C[C@@H]2OCCCC[C@H](C)Oc3ccc(NC(=O)Nc4ccc(C(F)(F)F)cc4)cc3C(=O)N([C@@H](C)CO)C[C@H]2C)cc1 | 1.9 | 32.0[16.7 µM] | 0.0 | 1.3 | 23.4* | 1.5
COc1ccc(-c2c(-c3cc(OC)cc(OC)c3)n(C)c3ccc(-c4ccc5c(c4)OCCO5)cc23)cc1 | nt | 56.2* | -5.7 | 3.8 | 5.1 | -5.0
Cc1noc(C)c1NC(=O)N[C@@H]1CC[C@@H](CCNC(=O)C2CCCCC2)O[C@H]1CO | -6.8 | 7.2[16.7 µM] | 2.8 | -0.6 | 4.9 | -6.1
CN(Cc1nc2ccccc2c(=O)[nH]1)C(=O)c1cccc(S(=O)(=O)N2CCc3ccccc32)c1 | -0.7 | 11.9 | -0.2 | -24.8 | 43.7* | -10.3
C[C@@H]1CN([C@@H](C)CO)C(=O)c2cc(NC(=O)CCCCCC(=O)Nc3ccccc3N)ccc2O[C@H]1CN(C)Cc1ccncc1 | -2.6 | nt | nt | 4.3 | 41.5* | nt
CCCCn1nc2cc(C(=O)NCc3cc(C(F)(F)F)cc(C(F)(F)F)c3)ccc2c1OC | -0.9 | 62.9* | -6.2 | 7.4 | -1.3 | 3.6
CO[C@@H]1CN(C)C(=O)c2ccc(NC(=O)Nc3ccccc3F)cc2OC[C@H](C)N(Cc2ccccc2C(=O)O)C[C@H]1C | -5.9 | nt | 41.6 | -3.0 | -7.8 | 3.2
O=C(NC1CCCC1)N[C@H]1C=C[C@H](CC(=O)N2CCOCC2)O[C@H]1CO | 0.1 | 4.9[16.7 µM] | -2.6 | 2.4 | 56.8* | 10.3
Cc1onc(-c2c(F)cccc2Cl)c1C(=O)c1ccccc1 | -9.0 | 2.8 | -2.4 | -24.1 | 5.5 | -3.3
CCCC#Cc1ccc([C@H]2[C@H](CO)N3CCCCN(S(=O)(=O)Cc4ccccc4)C[C@@H]23)cc1 | -4.3 | nt | 1.0 | -58.4 | 1.2 | nt
COc1ccc2c3c(n(C)c2c1)[C@H](CO)N(CC1CC1)CC31CN(C(=O)Nc2ccccc2)C1 | nt | nt | nt | -3.0 | 22.7* | nt
CCNC(=O)C[C@@H]1CC[C@@H]2[C@H](COC[C@@H](O)CN2C(=O)CC)O1 | -1.1 | nt | 0.0 | 1.2 | -10.4 | 0.0
COc1ccccc1NC(C)=O | -13.2 | nt | -0.4 | nt | nt | nt
C[C@@H]1CN([C@H](C)CO)S(=O)(=O)c2ccc(C#CC3(O)CCCC3)cc2O[C@H]1CN(C)C(=O)c1cccnc1 | 1.7 | nt | 4.6 | 1.5 | 0.5 | nt
SMILES | PGC1a acetyl inh | Env fusion inh | PglD inh | rRNA inh HTS | DENV2 CPE | FN deposit inh
CC1CCCC(C)N1CCCNC(=O)c1nn(C)c2c1CSc1ccccc1-2 (stereo not drawn) | 6.7 | 80.3* | 4.2 | 3.2 | -0.8 | 6.3
CCC(=O)N1CCN(c2ccc(NC(=O)c3ccc([N+](=O)[O-])o3)cc2Cl)CC1 | 29.8 | i | nt | -3.5 | nt | 59.9*
CC(C)(C)c1ccc(Cn2nnc3c(=O)[nH]c(C4CCCN(C(=O)Cc5cccs5)C4)nc32)cc1 (stereo not drawn) | -5.5 | 63.4* | -1.9 | nt | nt | -11.0
CO[C@H]1CN(C)C(=O)c2cc(NC(=O)C3CC3)ccc2OC[C@H](C)N(Cc2ccc(F)cc2)C[C@@H]1C | nt | nt | 3.5 | -7.5 | 9.0 | -11.5
O=C(c1cnccn1)N1CC2(C1)[C@H](c1ccccc1)[C@@H](CO)N2C(=O)c1ccccc1 | 1.9 | nt | nt | 0.6 | -7.1 | nt
N#Cc1ccc(-c2ccc([C@H]3[C@H]4CN(C(=O)Nc5ccc(F)cc5)CCCCN4[C@H]3CO)cc2)cc1 | -12.5 | nt | 0.2 | 3.9 | 23.8* | nt
Cc1ccccc1-c1cnc2c(c1)C(=O)N([C@@H](C)CO)C[C@@H](C)[C@@H](CN(C)Cc1cncnc1)O2 | -1.1 | -14.4[16.7 µM] | -0.2 | 1.1 | 19.0 | nt
C[C@H]1CN([C@@H](C)CO)S(=O)(=O)c2ccc(C3=CCCC3)cc2O[C@H]1CN(C)C(=O)C1CC1 | -5.6 | -1.3[16.7 µM] | nt | 1.2 | nt | -7.3
O=C(C[C@H]1C=C[C@@H](NS(=O)(=O)c2ccc(F)cc2)[C@@H](CO)O1)NCc1ccccc1F | 6.4 | nt | nt | -0.5 | 3.0 | nt
COc1ccc(Cn2c(SCc3ccc(C)cc3)nc3cc(OC)c(OC)cc3c2=N)cc1Cl | nt | 122.4* | -4.0 | nt | nt | 0.5
CNC(=O)C[C@H]1CC[C@H]2[C@@H](COc3ccc(NC(=O)C4CC4)cc3C(=O)N2C)O1 | 5.0 | 9.1[16.7 µM] | 2.7 | -3.1 | -4.0 | -1.4
